Data: ChEMBL document CHEMBL1151732, “Synthesis and anticancer activity comparison of phenylalkyl isoselenocyanates with corresponding naturally occurring and synthetic isothiocyanates” (J Med Chem, 2008)
Activity calls are given as the source filed them. The rule behind the calls is not given here.

Test system: UACC-903
Assay: Antitumor activity in human UACC-903 cells xenografted in Harlan Sprague-Dawley athymic nude mouse assessed as reduction in tumor size at 2.5 uM, ip administered three times per week
Assay type: functional
Set-up: scale not given: the % may be the effect or the level left
Settings: not given
Method in brief: (§1)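 UACC 903 xenografts: 5×10^6 cells s.c. in 0.2 ml DMEM/10% FBS at both flanks of 4–6-week-old female athymic nude mice. From day six, mice were randomized (5/group, 2 tumors each) and given 2.5 μmoles i.p. three times weekly (Mon/Wed/Fri), with DMSO vehicle controls. Tumor size (calipers, mm³) and body weight were measured thrice weekly.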

**Q.** For S=C=NCCc1ccccc1 [PHENETHYLISOTHIOCYANATE], which Activity is on record?
**A.** 40%

**Q.** With S=C=NCCCCc1ccccc1 [PHENYLBUTYL ISOTHIOCYANATE] as the compound, how does the Activity read?
**A.** 40%

**Q.** S=C=NCCCCCCc1ccccc1 [PHENYLHEXYL ISOTHIOCYANATE] was tested. Which Activity did it give?
**A.** 40%

**Q.** For S=C=NCc1ccccc1 [BENZYL ISOTHIOCYANATE], which Activity is on record?
**A.** 40%

Test system: Mus musculus
Assay: Toxicity in human UACC-903 cells xenografted in Harlan Sprague-Dawley athymic nude mouse assessed as effect on body weight at 0.76 uM, ip administered three times per week
Assay type: organism-based
Settings: in vivo
Method in brief: (§2)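 Female athymic nude mice aged 4–6 weeks received 5×10^6 UACC 903 cells s.c. in 0.2 ml DMEM/10% FBS above both rib cages. After six days they were randomized (5 mice/group, 2 tumors/mouse) and dosed i.p. with 0.76 μmoles (3 ppm selenium) Mon/Wed/Fri; controls received DMSO vehicle. Caliper tumor volume (mm³) and body weight were recorded thrice weekly.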

**Q.** How did the Activity turn out when [Se]=C=NCCCCCCc1ccccc1 [PHENYLHEXYL ISOSELENOCYANATE] was run?
**A.** Non-toxic

Test system: UACC-903
Assay: Cytotoxicity against human UACC-903 cells after 24 hrs by MTS assay
Settings: UACC-903, 24 h

**Q.** For S=C=NCCc1ccccc1 [PHENETHYLISOTHIOCYANATE], which IC50 is on record?
**A.** 12 µM

**Q.** How did the IC50 turn out when S=C=NCCCCc1ccccc1 [PHENYLBUTYL ISOTHIOCYANATE] was run?
**A.** 16 µM

**Q.** With [Se]=C=NCCCCCCc1ccccc1 [PHENYLHEXYL ISOSELENOCYANATE] as the compound, how does the IC50 read?
**A.** 10 µM

**Q.** S=C=NCCCCCCc1ccccc1 [PHENYLHEXYL ISOTHIOCYANATE] was tested. Which IC50 did it give?
**A.** 15 µM

**Q.** How did the IC50 turn out when S=C=NCc1ccccc1 [BENZYL ISOTHIOCYANATE] was run?
**A.** 15 µM

Test system: UACC-903
Assay: Cytotoxicity against human UACC-903 cells assessed as decrease in cell viability after 24 hrs by MTS assay relative to control
Assay type: functional, cell-based
Settings: not given
Method in brief: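 UACC 903 melanoma cells, 5×10^3 per well in DMEM with 10% FBS, were exposed after 24 h to DMSO or 5, 10 or 15 μM agent for 24 h. Viability was read by MTS tetrazolium reduction to formazan and expressed as percent of DMSO control, as the mean of three independent experiments with SEM.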

**Q.** How did the Activity turn out when S=C=NCCc1ccccc1 [PHENETHYLISOTHIOCYANATE] was run?
**A.** Dose-dependent effect

**Q.** S=C=NCCCCc1ccccc1 [PHENYLBUTYL ISOTHIOCYANATE] was tested. Which Activity did it give?
**A.** Dose-dependent effect

**Q.** Which Activity does the source give for [Se]=C=NCCCCCCc1ccccc1 [PHENYLHEXYL ISOSELENOCYANATE] here?
**A.** Dose-dependent effect

**Q.** For S=C=NCCCCCCc1ccccc1 [PHENYLHEXYL ISOTHIOCYANATE], which Activity is on record?
**A.** Dose-dependent effect

**Q.** For S=C=NCc1ccccc1 [BENZYL ISOTHIOCYANATE], which Activity is on record?
**A.** Dose-dependent effect

Test system: UACC-903
Assay: Induction of apoptosis in human UACC-903 cells assessed as increase in caspase 7 activity after 24 hrs relative to control
Assay type: functional, cell-based
Settings: not given
Method in brief: (§3)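 Apoptosis was measured in UACC 903 cells seeded at 5×10^3 per well and treated 24 h with DMSO vehicle or increasing agent concentrations. Combined caspase-3/7 activity was read with the Apo-ONE homogeneous caspase-3/7 kit and reported as fold increase over vehicle-treated cells, averaged over three independent experiments with SEM.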

**Q.** S=C=NCCc1ccccc1 [PHENETHYLISOTHIOCYANATE] was tested. Which Activity did it give?
**A.** Dose-dependent effect

**Q.** How did the Activity turn out when S=C=NCCCCc1ccccc1 [PHENYLBUTYL ISOTHIOCYANATE] was run?
**A.** Dose-dependent effect

**Q.** Which Activity does the source give for [Se]=C=NCCCCCCc1ccccc1 [PHENYLHEXYL ISOSELENOCYANATE] here?
**A.** Dose-dependent effect

**Q.** Which Activity does the source give for S=C=NCCCCCCc1ccccc1 [PHENYLHEXYL ISOTHIOCYANATE] here?
**A.** Dose-dependent effect

**Q.** S=C=NCc1ccccc1 [BENZYL ISOTHIOCYANATE] was tested. Which Activity did it give?
**A.** Dose-dependent effect

Test system: UACC-903
Assay: Induction of apoptosis in human UACC-903 cells assessed as increase in caspase 3 activity after 24 hrs relative to control
Assay type: functional, cell-based
Settings: not given
Method in brief: as §3

**Q.** Which Activity does the source give for S=C=NCCc1ccccc1 [PHENETHYLISOTHIOCYANATE] here?
**A.** Dose-dependent effect

**Q.** With S=C=NCCCCc1ccccc1 [PHENYLBUTYL ISOTHIOCYANATE] as the compound, how does the Activity read?
**A.** Dose-dependent effect

**Q.** [Se]=C=NCCCCCCc1ccccc1 [PHENYLHEXYL ISOSELENOCYANATE] was tested. Which Activity did it give?
**A.** Dose-dependent effect

**Q.** How did the Activity turn out when S=C=NCCCCCCc1ccccc1 [PHENYLHEXYL ISOTHIOCYANATE] was run?
**A.** Dose-dependent effect

**Q.** Which Activity does the source give for S=C=NCc1ccccc1 [BENZYL ISOTHIOCYANATE] here?
**A.** Dose-dependent effect

Test system: T98G
Assay: Cytotoxicity against human T98G cells after 24 hrs by MTS assay
Settings: not given

**Q.** S=C=NCCc1ccccc1 [PHENETHYLISOTHIOCYANATE] was tested. Which IC50 did it give?
**A.** > 100 µM

**Q.** For S=C=NCCCCc1ccccc1 [PHENYLBUTYL ISOTHIOCYANATE], which IC50 is on record?
**A.** 35 µM

**Q.** [Se]=C=NCCCCCCc1ccccc1 [PHENYLHEXYL ISOSELENOCYANATE] was tested. Which IC50 did it give?
**A.** 23 µM

**Q.** Which IC50 does the source give for S=C=NCCCCCCc1ccccc1 [PHENYLHEXYL ISOTHIOCYANATE] here?
**A.** 26 µM

**Q.** For S=C=NCc1ccccc1 [BENZYL ISOTHIOCYANATE], which IC50 is on record?
**A.** > 100 µM

Test system: MDA-MB-231
Assay: Cytotoxicity against human MDA-MB-231 cells after 24 hrs by MTS assay
Settings: MDA-MB-231, 24 h

**Q.** For S=C=NCCc1ccccc1 [PHENETHYLISOTHIOCYANATE], which IC50 is on record?
**A.** 38 µM

**Q.** Which IC50 does the source give for S=C=NCCCCc1ccccc1 [PHENYLBUTYL ISOTHIOCYANATE] here?
**A.** 27 µM

**Q.** How did the IC50 turn out when [Se]=C=NCCCCCCc1ccccc1 [PHENYLHEXYL ISOSELENOCYANATE] was run?
**A.** 22 µM

**Q.** For S=C=NCCCCCCc1ccccc1 [PHENYLHEXYL ISOTHIOCYANATE], which IC50 is on record?
**A.** 24 µM

**Q.** Which IC50 does the source give for S=C=NCc1ccccc1 [BENZYL ISOTHIOCYANATE] here?
**A.** 42 µM

Test system: PC-3
Assay: Cytotoxicity against human PC-3 cells after 24 hrs by MTS assay
Settings: PC-3, 24 h

**Q.** With S=C=NCCc1ccccc1 [PHENETHYLISOTHIOCYANATE] as the compound, how does the IC50 read?
**A.** 24 µM

**Q.** Which IC50 does the source give for S=C=NCCCCc1ccccc1 [PHENYLBUTYL ISOTHIOCYANATE] here?
**A.** 24 µM

**Q.** With [Se]=C=NCCCCCCc1ccccc1 [PHENYLHEXYL ISOSELENOCYANATE] as the compound, how does the IC50 read?
**A.** 14 µM

**Q.** With S=C=NCCCCCCc1ccccc1 [PHENYLHEXYL ISOTHIOCYANATE] as the compound, how does the IC50 read?
**A.** 17 µM

**Q.** Which IC50 does the source give for S=C=NCc1ccccc1 [BENZYL ISOTHIOCYANATE] here?
**A.** > 50 µM

Test system: UACC-903
Assay: Antiproliferative activity against human UACC-903 cells assessed as BrdU incorporation after 24 hrs by ELISA relative to control
Assay type: functional, cell-based
Settings: not given
Method in brief: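 UACC 903 cells, 5×10^3 per well, treated 24 h with DMSO vehicle or increasing concentrations of test agents. Proliferating cells were measured by BrdU incorporation with a BrdU ELISA kit. Values are expressed as percent of DMSO-treated cells, as the mean of three independent experiments with SEM.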

**Q.** For S=C=NCCc1ccccc1 [PHENETHYLISOTHIOCYANATE], which Activity is on record?
**A.** Dose-dependent effect

**Q.** How did the Activity turn out when S=C=NCCCCc1ccccc1 [PHENYLBUTYL ISOTHIOCYANATE] was run?
**A.** Dose-dependent effect

**Q.** With [Se]=C=NCCCCCCc1ccccc1 [PHENYLHEXYL ISOSELENOCYANATE] as the compound, how does the Activity read?
**A.** Dose-dependent effect

**Q.** S=C=NCCCCCCc1ccccc1 [PHENYLHEXYL ISOTHIOCYANATE] was tested. Which Activity did it give?
**A.** Dose-dependent effect

**Q.** For S=C=NCc1ccccc1 [BENZYL ISOTHIOCYANATE], which Activity is on record?
**A.** Dose-dependent effect

Test system: Caco-2
Assay: Cytotoxicity against human Caco-2 cells after 24 hrs by MTS assay
Settings: Caco-2, 24 h

**Q.** How did the IC50 turn out when S=C=NCCc1ccccc1 [PHENETHYLISOTHIOCYANATE] was run?
**A.** 14 µM

**Q.** Which IC50 does the source give for S=C=NCCCCc1ccccc1 [PHENYLBUTYL ISOTHIOCYANATE] here?
**A.** 27 µM

**Q.** How did the IC50 turn out when [Se]=C=NCCCCCCc1ccccc1 [PHENYLHEXYL ISOSELENOCYANATE] was run?
**A.** 10 µM

**Q.** With S=C=NCCCCCCc1ccccc1 [PHENYLHEXYL ISOTHIOCYANATE] as the compound, how does the IC50 read?
**A.** 49 µM

**Q.** How did the IC50 turn out when S=C=NCc1ccccc1 [BENZYL ISOTHIOCYANATE] was run?
**A.** 15 µM

Test system: HT-1080
Assay: Cytotoxicity against human HT1080 cells after 24 hrs by MTS assay
Settings: HT-1080, 24 h

**Q.** Which IC50 does the source give for S=C=NCCc1ccccc1 [PHENETHYLISOTHIOCYANATE] here?
**A.** 15 µM

**Q.** With S=C=NCCCCc1ccccc1 [PHENYLBUTYL ISOTHIOCYANATE] as the compound, how does the IC50 read?
**A.** 15 µM

**Q.** How did the IC50 turn out when [Se]=C=NCCCCCCc1ccccc1 [PHENYLHEXYL ISOSELENOCYANATE] was run?
**A.** 12 µM

**Q.** For S=C=NCCCCCCc1ccccc1 [PHENYLHEXYL ISOTHIOCYANATE], which IC50 is on record?
**A.** 29 µM

**Q.** How did the IC50 turn out when S=C=NCc1ccccc1 [BENZYL ISOTHIOCYANATE] was run?
**A.** > 50 µM

Test system: Mus musculus
Assay: Toxicity in human UACC-903 cells xenografted in Harlan Sprague-Dawley athymic nude mouse assessed as effect on body weight at 2.5 uM, ip administered three times per week
Assay type: organism-based
Settings: in vivo
Method in brief: as §1

**Q.** For S=C=NCCc1ccccc1 [PHENETHYLISOTHIOCYANATE], which Activity is on record?
**A.** Non-toxic

**Q.** For S=C=NCCCCc1ccccc1 [PHENYLBUTYL ISOTHIOCYANATE], which Activity is on record?
**A.** Non-toxic

**Q.** With S=C=NCCCCCCc1ccccc1 [PHENYLHEXYL ISOTHIOCYANATE] as the compound, how does the Activity read?
**A.** Non-toxic

**Q.** S=C=NCc1ccccc1 [BENZYL ISOTHIOCYANATE] was tested. Which Activity did it give?
**A.** Non-toxic

Test system: UACC-903
Assay: Antitumor activity in human UACC-903 cells xenografted in Harlan Sprague-Dawley athymic nude mouse assessed as reduction in tumor size at 0.76 uM, ip administered three times per week
Assay type: functional
Settings: not given
Method in brief: as §2

**Q.** S=C=NCCc1ccccc1 [PHENETHYLISOTHIOCYANATE] was tested. Which Activity did it give?
**A.** inactive

**Q.** With S=C=NCCCCc1ccccc1 [PHENYLBUTYL ISOTHIOCYANATE] as the compound, how does the Activity read?
**A.** inactive

**Q.** Which Activity does the source give for [Se]=C=NCCCCCCc1ccccc1 [PHENYLHEXYL ISOSELENOCYANATE] here?
**A.** 30%

**Q.** For S=C=NCCCCCCc1ccccc1 [PHENYLHEXYL ISOTHIOCYANATE], which Activity is on record?
**A.** inactive

**Q.** For S=C=NCc1ccccc1 [BENZYL ISOTHIOCYANATE], which Activity is on record?
**A.** inactive
